From ChEMBL document CHEMBL1154974, “Semi-automated high-throughput fluorescent intercalator displacement-based discovery of cytotoxic DNA binding agents from a large compound library” (Bioorg Med Chem Lett, 2010)
*1 amine or outer side, *2 acyl side, *3 side chain or, on linkers, in order; H or OH if unused. Where a SMILES comes first, the peptide text is derived from it. Bridges are numbered along the chain shown (N, C = ends). Roman numbers before positions name the chains, in order. [ ]: non-standard residue; d: D form. Actinocin(1to9) = Cc1c2oc3c(C)ccc(C(=O)[*:2])c3nc-2c(C(=O)[*:1])c(N)c1=O; NMeV = CN[C@H](C(=O)O)C(C)C; Sar = CNCC(=O)O

Legend:
Nucleic Acid [1] = assay: Binding affinity to calf thymus DNA assessed as decrease in ethidium bromide fluorescence by FID assay; assay type: nucleic-acid assay, Bos taurus
Summary of the method: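 Concentration-response FID using plate conditions as in the screen (calf thymus DNA, ethidium bromide, Tris buffer). Compound added to final 0.1-50 μM, from gravimetrically prepared stocks. FD50 taken as concentration giving 50% fluorescence decrease within each compound's achievable range; maximum %F decrease measured experimentally.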

[2] = Cytotoxicity against human SF-767 cells assessed as viable cells after 72 hrs by MTT assay; assay type: functional; details: SF767, 72 h, read-out: LC50 (the source's name)
Summary of the method: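 SF767 glioblastoma cells, 2000 per well, grown 24 h, then exposed to increasing concentrations of compound for 72 h. Viable cells read by MTT with standard protocols. Media-only blank in each treatment group as background. Run in triplicate. LC50 read graphically from plots of % surviving cells against concentration.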

Nucleic Acid [3] = assay: Binding affinity to poly dA/dT DNA assessed as change in melting temperature by thermal denaturation assay; assay type: nucleic-acid assay
Nucleic Acid [4] = assay: Binding affinity to G/C-rich DNA oligonucleotide assessed as change in melting temperature by thermal denaturation assay; assay type: nucleic-acid assay
Nucleic Acid [5] = assay: Binding affinity to calf thymus DNA assessed as decrease in ethidium bromide fluorescence at 10 uM by HT-FID assay; assay type: nucleic-acid assay; details: Bos taurus

| SMILES | EC50 (Nucleic Acid [1]) [µM] | CC50 [2] [µM] | ΔTm (Nucleic Acid [3]) [°C] | ΔTm (Nucleic Acid [4]) [°C] | Binding Decrease (Nucleic Acid [5]) [%] |
| --- | --- | --- | --- | --- | --- |
| Cc1cccn2c(=O)c3cc(C(=O)NCCc4ccccc4)c(=N)n(CCc4ccccc4)c3nc12 | 7.7 | > 25 | 0 | 10 | 22 |
| Cc1ccc(Nc2nc(N)nc(CN3CCC(Cc4ccccc4)CC3)n2)cc1 | 5.5 | 26 | > 45 | 0 | 32 |
| CC(C)c1ccc(CNc2ccc3c(c2)ncn3C)cc1 | 4.4 | 10 | > 45 | 0 | 32 |
| CCOC(=O)Cn1c(=N)n(CCOc2cccc(C)c2)c2ccccc21 | 7.7 | > 50 | > 45 | 0 | 46 |
| CC(C)c1ccc(CNCCC(c2ccccc2)c2ccco2)cc1 (stereo not drawn) | 13.5 | 13 | > 45 | 0 | 34 |
| CCc1ccc(C2NCc3ccccc3-n3cccc32)cc1 (stereo not drawn) | 9.4 | 35 | > 45 | 0 | 36 |
| CCc1ccc2c(C)nc(NC3=NC(C)(C)C=C(C)N3)nc2c1 | 7.7 | 2.6 | 10 | 0 | 40 |
| Cc1c2oc3c(C)ccc(C(=O)N[C@@H]4C(=O)N[C@H](C(C)C)C(=O)N5CCC[C@H]5C(=O)N(C)CC(=O)N(C)[C@@H](C(C)C)C(=O)O[C@@H]4C)c3nc-2c(C(=O)N[C@@H]2C(=O)N[C@H](C(C)C)C(=O)N3CCC[C@H]3C(=O)N(C)CC(=O)N(C)[C@@H](C(C)C)C(=O)O[C@@H]2C)c(N)c1=O [DACTINOMYCIN] (I: T[dV]P[Sar][NMeV] / II: T[dV]P[Sar][NMeV]; ester I:1-I:C, II:1-II:C; linker I:N-II:N via Actinocin(1to9)) | 4.3 |  | > 45 | 10 | 63 |
| Cn1cc(NC(=O)c2cc(NC(=O)CNC(=N)N)cn2C)cc1C(=O)NCCC(=N)N [NETROPSIN] | 5.1 |  | 45 | 0 | 32 |
